Records with an inconclusive call do not appear. Calls of active or inactive are those of the source.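 The calls were made as follows, unless noted: active = inhibition over a set limit, the all-compound mean plus 3 SD, in both replicate runs; inconclusive = over that limit in just one replicate run; inactive = at or under that limit in both runs.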
Columns and labels:
[1] = S. cerevisiae growth inhibition in permissive medium (OD615), pilot counter-assay for S. cerevisiae lifespan shortening project, permissive growth control (AID 705;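 active = growth inhibition above 25% in both replicates, a cutoff set 3 SD above the mean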); conditions: OD615, 24 h, at 10 µM, hits give high values
Outline: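 Material: engineered DeaD yeast; Compound: one dose 10 µM, DMSO 0.25% final; Detection: absorbance (optical density) at 615 nm; Buffer or medium: permissive raffinose/galactose medium; Timing: 24 h exposure, 30 °C.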

[2] = S. cerevisiae growth inhibition in restrictive medium, OD615, pilot screen, restrictive growth control, yeast lifespan reduction project (AID 706;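 active = growth inhibition above a set limit, 3 SD over mean compound inhibition, in both replicates, cut at about 43% in these data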;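 also: modified DeaD lifespan yeast strain shifted to restrictive glucose medium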); conditions: OD615, 48 h, at 10 µM, hits give high values
Outline: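 Buffer or medium: restrictive glucose medium (CSMM-D); test system: modified S. cerevisiae; doses: single dose of 10 µM compound final, 0.25% DMSO; schedule: 48 h compound exposure at 30 °C; detection: absorbance (optical density) measured at 615 nm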

[3] = doxorubicin toxicity protection in MRP-1 cells – H69AR cells, CellTiter-Glo, duplicate, MRP-1 activator project, pilot screen (AID 807;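 active = viability increase at or above a cutoff of the median across tested compounds plus 3 SD, cut at about 8.5% in these data, passing the limit was not always enough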;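 also: compound pretreatment 18-22 h then 72 h combined with doxorubicin; 0% = doxorubicin alone and 100% = vehicle without doxorubicin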); conditions: H69AR viability with doxorubicin, CellTiter-Glo luminescence; at 10 µM; hits give high values
[4] = viability of HCT116 without oncogenic beta-catenin – human colon tumor cells, pilot screen (AID 823;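 active = cell viability at or below a set limit in both duplicate runs, the limit being the all-compound median minus 4 SD, cut at about 23% in these data, passing the limit was not always enough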;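 also: 0% = wells killed by 20 µM Hyamine and 100% = untreated DMSO cell wells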); conditions: HCT116 beta-catenin knockout viability, CellTiter-Glo, 60 h; at 10 µM; hits give low values
[5] = viability of PTEN-null HCT116 cells – cell-based, HCT116 clonal line, CellTiter-Glo, pilot screen (AID 824;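 active = viability at or below 27.92% in each of two runs, the all-compound median minus 4 SD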;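 also: 0% = 20 µM Hyamine control and 100% = vehicle cell control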); conditions: HCT116 PTEN-deleted viability, 60 h, at 10 µM, hits give low values
[6] = RAM pathway blockade in budding yeast – dse1pr::URA3 reporter, 5-FOA selection, pilot screen (AID 869);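 also: 0% = DMSO wells with no growth and 100% = 10 µM 1-NA-PP1 with full growth; RAM network block rescues cells from 5-FOA so hits raise OD615 growth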; conditions: S. cerevisiae dse1pr::URA3 5-FOA growth, OD615, 2 d; at 10 µM; hits give high values; strain carries analog-sensitive mutant Cbk1 kinase
[7] = RAM signaling pathway blockade in yeast – S. cerevisiae, Pdr1DBD-CYC8 efflux-inhibited sensitized strain, primary screen (AID 1298;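 active = RAM network inhibition above 8.4% in each of two replicates, 3 SD over the compound average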;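 also: 0% = DMSO untreated cells without growth and 100% = 10 µM 1-NA-PP1 full growth; higher means more yeast growth rescued from 5-FOA killing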); conditions: S. cerevisiae cbk1-as DSE1-URA3 strain, 5-FOA growth OD615, 2 d; at 50 µM; hits give high values

Cc1ccc(S(=O)(=O)N2CCN(Cc3ccccc3C(F)(F)F)CC2)cc1
inactive: growth inhibition [1] -12.5% | growth inhibition [2] -27.7% | viability increase [3] -1.45% | viability [4] 78% | viability [5] 82.8% | inhibition [6] 0.92% | RAM network inhibition [7] 3.06%

CCCCN(C)CCNC(=O)Cn1c(=O)sc2ccccc21
inactive: growth inhibition [1] -0.71% | growth inhibition [2] 4.21% | viability increase [3] -2.43% | viability [4] 99% | viability [5] 96.6% | inhibition [6] 1.31% | RAM network inhibition [7] 5.27%

Cc1cc(C)cc(N(CC(=O)Nc2c(C)n(C)n(-c3ccccc3)c2=O)S(C)(=O)=O)c1
inactive: growth inhibition [1] -11.3% | growth inhibition [2] -11.2% | viability increase [3] -1.95% | viability [4] 96.2% | viability [5] 93.2% | inhibition [6] 0.71% | RAM network inhibition [7] 2.45%

CCc1ncc(C(=O)c2ccc(OC)cc2)n1C
inactive: growth inhibition [1] 1.37% | growth inhibition [2] -0.315% | viability increase [3] 3.42% | viability [4] 105% | viability [5] 104% | inhibition [6] 0.225% | RAM network inhibition [7] 5.28%

Brc1ccc(OCCOCCN2CCOCC2)cc1
inactive: growth inhibition [1] -13.4% | growth inhibition [2] -8.66% | viability increase [3] 2.95% | viability [4] 91.7% | viability [5] 93% | inhibition [6] 0.12% | RAM network inhibition [7] 1.24%

Cn1c2ccc(CC(=O)O)cc2c2cc(CC(=O)O)ccc21
inactive: growth inhibition [1] 1.85% | growth inhibition [2] -12.4% | viability increase [3] -3.54% | viability [4] 96.8% | viability [5] 89.7% | inhibition [6] 1.1% | RAM network inhibition [7] 0.98%

CCCCNC(=O)CS(=O)Cc1nc(-c2cccc(Cl)c2)oc1C (stereo unspecified)
inactive: growth inhibition [1] -2.86% | growth inhibition [2] 11.4% | viability increase [3] -0.78% | viability [4] 92.2% | viability [5] 97.3% | inhibition [6] 0.705% | RAM network inhibition [7] 6.02%

O=C(CN1CCOCC1)Nc1cc(Cl)ccc1Cl
inactive: growth inhibition [1] -13.4% | growth inhibition [2] -2.5% | viability increase [3] -2.37% | viability [4] 92.6% | viability [5] 101% | inhibition [6] 2.6% | RAM network inhibition [7] 1.66%

NC(=O)C1CCN(C(=O)CN(c2cccc(C(F)(F)F)c2)S(=O)(=O)c2ccccc2)CC1
inactive: growth inhibition [1] -10.2% | growth inhibition [2] -14.5% | viability increase [3] -1.48% | viability [4] 99.7% | viability [5] 94.7% | inhibition [6] 2.27% | RAM network inhibition [7] 4.31%

COc1ccc(C2=NOC(C(=O)N3CCN(c4ccccc4OC)CC3)C2)cc1 (stereo unspecified)
inactive: growth inhibition [1] -7.36% | growth inhibition [2] 0.135% | viability increase [3] 2.8% | viability [4] 99.9% | viability [5] 88.5% | inhibition [6] 2.17% | RAM network inhibition [7] 4.09%

CN1CCN(S(=O)(=O)c2ccc3c4c(cccc24)C(=O)N3)CC1
inactive: growth inhibition [1] -11.8% | growth inhibition [2] -4.42% | viability increase [3] -2% | viability [4] 110% | viability [5] 96.4% | inhibition [6] 1.18% | RAM network inhibition [7] 1.28%

COc1cc(SC)ccc1C(=O)Nc1ccc2c(c1)CCN2S(C)(=O)=O
inactive: growth inhibition [1] -4.62% | growth inhibition [2] -7.36% | viability increase [3] 0.15% | viability [4] 100% | viability [5] 94.2% | inhibition [6] 3.22% | RAM network inhibition [7] 4.39%

COc1ccc(OC)c(CCNC(=O)Cn2sc3nc(C)cc(C)c3c2=O)c1
active: growth inhibition [2] 70.4% | viability [4] 2.27% | viability [5] 4.4%
inactive: growth inhibition [1] 18.3% | viability increase [3] -8.04% | inhibition [6] 1.38% | RAM network inhibition [7] 11.3%

O=C(c1cccc(C(=O)N2CCc3ccccc32)n1)N1CCc2ccccc21
inactive: growth inhibition [1] -9.26% | growth inhibition [2] -3.99% | viability increase [3] -5.2% | viability [4] 83.3% | viability [5] 84.4% | inhibition [6] 0.515% | RAM network inhibition [7] 6.13%

Cc1ccc(-c2nn(CC(=O)O)c(=O)c3ccccc23)cc1
inactive: growth inhibition [1] -19.3% | growth inhibition [2] -13.9% | viability increase [3] 1.3% | viability [4] 104% | viability [5] 96.2% | inhibition [6] 2.12% | RAM network inhibition [7] 1.1%

CCn1c(N)nc2c1c(=O)n(C)c(=O)n2C
inactive: growth inhibition [1] 4.48% | growth inhibition [2] -1.29% | viability increase [3] -1.39% | viability [4] 108% | viability [5] 98.9% | inhibition [6] 0.32% | RAM network inhibition [7] 2.67%

CC(c1ccccc1)C1C(C#N)=C(N)OC2=C1C(=O)CCC2 (stereo unspecified)
inactive: growth inhibition [1] -19% | growth inhibition [2] -12.4% | viability increase [3] -0.93% | viability [4] 88% | viability [5] 91.3% | inhibition [6] 3.24% | RAM network inhibition [7] 1.95%

Cc1cc(C(F)(F)F)n2ncc(C(=O)O)c2n1
inactive: growth inhibition [1] 2.26% | growth inhibition [2] 0.105% | viability increase [3] -0.34% | viability [4] 98.3% | viability [5] 91% | inhibition [6] -0.025% | RAM network inhibition [7] 0.78%

NC(=O)CSc1oc(-c2ccc(F)cc2)nc1S(=O)(=O)c1ccccc1
inactive: growth inhibition [1] -6.54% | growth inhibition [2] -10.7% | viability increase [3] -4.42% | viability [4] 92.7% | viability [5] 87.8% | inhibition [6] 0.73% | RAM network inhibition [7] 1.45%

CCOC(=O)C1Cn2c(nc3c(c2=O)C(C)(CC)Cc2ccccc2-3)S1 (stereo unspecified)
inactive: growth inhibition [1] -4.55% | growth inhibition [2] 5.55% | viability increase [3] -2.18% | viability [4] 82.1% | viability [5] 77.7% | inhibition [6] 1.5% | RAM network inhibition [7] 3.03%

OC(CNCc1ccco1)COc1ccccc1 (stereo unspecified)
inactive: growth inhibition [1] -12.7% | growth inhibition [2] -10.2% | viability increase [3] 0.59% | viability [4] 100% | viability [5] 103% | inhibition [6] 1.44% | RAM network inhibition [7] 2.54%

COc1ccc(Cc2nnc(-c3cccc(C)c3)o2)cc1OC
inactive: growth inhibition [1] -11.4% | growth inhibition [2] 2.94% | viability increase [3] 1.15% | viability [4] 95.4% | viability [5] 84.4% | inhibition [6] 1.84% | RAM network inhibition [7] 7.99%

COC(=O)C1C(O)=C(C=NCC(C)N=CC2=C(O)C(C(=O)OC)C(C)(C)CC2=O)C(=O)CC1(C)C (stereo unspecified)
inactive: growth inhibition [1] -4.88% | growth inhibition [2] -3.87% | viability increase [3] -0.55% | viability [4] 92.4% | viability [5] 93.7% | inhibition [6] 2.5% | RAM network inhibition [7] 0.9%

C=CCNC(=O)c1c(Cl)cccc1Cl
inactive: growth inhibition [1] -12.2% | growth inhibition [2] 3.24% | viability increase [3] -1.31% | viability [4] 90.5% | viability [5] 97.3% | inhibition [6] 0.94% | RAM network inhibition [7] 3.89%

O=C(Nc1nnc(-c2ccc3c(c2)CCCC3)o1)C1COc2ccccc2O1 (stereo unspecified)
inactive: growth inhibition [1] 5.39% | growth inhibition [2] 23% | viability increase [3] -2.7% | viability [4] 44.3% | viability [5] 51.1% | inhibition [6] 0.315% | RAM network inhibition [7] -1.78%

Cc1cc(Nc2ccc(C)c(C)c2)n2nc(C)nc2n1
inactive: growth inhibition [1] 6.21% | growth inhibition [2] 10.1% | viability increase [3] -4.63% | viability [4] 105% | viability [5] 96.9% | inhibition [6] 0.77% | RAM network inhibition [7] 3.69%

COc1cc(C(c2sc3nc(C)nn3c2O)N2CCc3ccccc3C2)cc(OC)c1OC (stereo unspecified)
inactive: growth inhibition [1] 3.55% | growth inhibition [2] -1.53% | viability increase [3] -1.3% | viability [4] 110% | viability [5] 96.1% | inhibition [6] 1.23% | RAM network inhibition [7] 2.85%

CCc1ccc(N2CCN(C(=O)c3ccc(OC)c(OC)c3)CC2)cc1
inactive: growth inhibition [1] -15.2% | growth inhibition [2] -8.32% | viability increase [3] 2.36% | viability [4] 57.3% | viability [5] 79% | inhibition [6] 0.975% | RAM network inhibition [7] 2.51%

CN(C)c1ccc(C(=O)Nc2nc3c(s2)CCCC3)cc1
inactive: growth inhibition [1] 9.25% | growth inhibition [2] -3.03% | viability increase [3] -0.42% | viability [4] 69.7% | viability [5] 72.4% | inhibition [6] 0.905% | RAM network inhibition [7] 1.19%

O=C(Nc1c(F)c(F)c(F)c(F)c1F)C1CCCCC1
inactive: growth inhibition [1] -1.42% | growth inhibition [2] -6.55% | viability increase [3] -1.05% | viability [4] 80% | viability [5] 89.2% | inhibition [6] 0.88% | RAM network inhibition [7] 7.02%

Cc1cccc(NC(=O)COc2ccc(Br)cc2C)n1
inactive: growth inhibition [1] -4.42% | growth inhibition [2] 1.1% | viability increase [3] 1.07% | viability [4] 92.9% | viability [5] 90.5% | inhibition [6] 0.655% | RAM network inhibition [7] 5.6%

CCCCNc1ncnc2c1cnn2-c1ccc(Cl)cc1
inactive: growth inhibition [1] -7.84% | growth inhibition [2] -18.1% | viability increase [3] -6.6% | inhibition [6] 0.835% | RAM network inhibition [7] 5.62%
active: viability [4] 17.3% | viability [5] 20.4%

Nc1ccc(-c2nc3ccccc3[nH]2)cc1
inactive: growth inhibition [1] -6.98% | growth inhibition [2] -10.1% | viability increase [3] -3.12% | viability [4] 97.3% | viability [5] 87.8% | inhibition [6] 2.31% | RAM network inhibition [7] 4.57%

Reference: PubChem BioAssay
